The results in this text go back to ChEMBL document CHEMBL3286304, “Cytotoxicity and DNA binding property of the dimers of triphenylethylene-coumarin hybrid with one amino side chain” (Bioorg Med Chem Lett, 2014).

Each structure is given as a SMILES string. Calls of active or inactive are those of the source. No cut-off for these calls is given here. Some results are limits rather than exact numbers.

The test system of series [1] is Calf thymus DNA. The series is described as follows: Binding affinity to calf thymus DNA assessed as hyperchromicity at 50 uM at 25 degC at pH 7.4 after 10 mins by UV-vis spectrophotometry. Format: nucleic-acid assay. To be noted: Bos taurus. Put shortly:
(§1)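 Ct-DNA titrated (0–180 µM for some dimers, 0–160 µM for others) into dimer at 5.0 × 10^-5 M in 10 mM phosphate buffer pH 7.4, 50 mM NaCl, 2% DMSO, 25 °C; UV–vis absorption followed at λmax; binding constant K by double inverse method.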

Series [2] in a line: Cytotoxicity against mouse skull osteoblasts at 20 uM after 48 hrs by MTT assay. Format: cell-based. To be noted: osteoblast. (Tetrazolium assays rely on reduction of a dye to a coloured formazan, in cell work by metabolically active cells.)
Series [3] has as its system Calf thymus DNA. Briefly: Binding affinity to calf thymus DNA at 25 degC at pH 7.4 after 10 mins by UV-vis spectrophotometry. The series is classed as nucleic-acid assay. To be noted: Bos taurus. Put shortly:
as §1

Series [4] relates to Calf thymus DNA. The series is described as follows: Binding affinity to calf thymus DNA assessed as DNA intercalation at 20 uM at pH 7.4 after 10 mins by circular dichroism analysis. Format: nucleic-acid assay. To be noted: Bos taurus. Put shortly:
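CD spectra of Ct-DNA (5.0 × 10^-5 M) alone and with dimer at 2.0 × 10^-5 M in 10 mM phosphate buffer pH 7.4, 50 mM NaCl, 2% DMSO, 25 °C.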
On the technique in general: CD spectra are sensitive to the conformation of chiral molecules.

The subject of series [5] is Calf thymus DNA. Briefly: Binding affinity to calf thymus DNA assessed as hypsochromic shift at 50 uM at 25 degC at pH 7.4 after 10 mins by UV-vis spectrophotometry. Format: nucleic-acid assay. The conditions noted are these: Bos taurus. Put shortly: as §1
A short description of series [6]: Cytotoxicity against mouse skull osteoblasts at 40 uM after 48 hrs by MTT assay. Format: cell-based. To be noted: osteoblast.
The test system of the next series is MCF7. The series is described as follows: Antiproliferative activity against human MCF7 cells after 48 hrs by MTT assay. Format: functional, cell-based. The conditions noted are these: MCF7, 48 h.
The test system of series [7] is Calf thymus DNA. Briefly: Binding affinity to calf thymus DNA assessed as change in melting temperature at 5 uM after 10 mins by thermal denaturation assay. The series is classed as nucleic-acid assay. The conditions noted are these: Bos taurus. Put shortly:
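Melting curves of Ct-DNA (5.0 × 10^-5 M) with or without dimer at 5.0 × 10^-6 M in 1 mM phosphate buffer pH 7.4, 5 mM NaCl, 2% DMSO; heated over roughly 55–85 °C; ΔTm taken relative to DNA alone.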

Series [8] in a line: Cytotoxicity against mouse skull osteoblasts at 100 uM after 48 hrs by MTT assay. The conditions noted are these: osteoblast. The series is classed as cell-based.
For series [9], the system named is Calf thymus DNA. Briefly: Binding affinity to calf thymus DNA at 25 degC at pH 7.4 after 10 mins by Stern-Volmer plot analysis. Format: nucleic-acid assay. To be noted: Bos taurus. Put shortly:
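Dimer (5.0 × 10^-5 M) titrated with Ct-DNA 0–180 µM in 10 mM phosphate pH 7.4, 50 mM NaCl, 2% DMSO, 25 °C; fluorescence emission near 465 nm, excitation 330–345 nm by compound, slits 5.0 nm; F/F0 versus DNA concentration, Stern–Volmer fitting gives binding constant.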

Series [10] in a line: Cytotoxicity against mouse skull osteoblasts at 10 uM after 48 hrs by MTT assay. Format: cell-based. The conditions noted are these: osteoblast.
Another series has as its system K562. Briefly: Antiproliferative activity against human K562 cells after 48 hrs by MTT assay. The series is classed as functional, cell-based. The conditions noted are these: K562, 48 h.
Series [11] is described as follows: Cytotoxicity against mouse skull osteoblasts at 1 uM after 48 hrs by MTT assay. Format: cell-based. To be noted: osteoblast.
A further series deals with HeLa. The series is described as follows: Antiproliferative activity against human HeLa cells after 48 hrs by MTT assay. Format: functional, cell-based.
A further series has as its system A549. The series is described as follows: Antiproliferative activity against human A549 cells after 48 hrs by MTT assay. The series is classed as functional, cell-based. To be noted: A549, 48 h.

As to `O=C(CC(=O)Nc1ccc(-c2c(-c3ccc(OCCN4CCCCC4)cc3)c3ccccc3oc2=O)cc1)Nc1ccc(-c2c(-c3ccc(OCCN4CCCCC4)cc3)c3ccccc3oc2=O)cc1`, the Activity with Calf thymus DNA [1] was determined as 47%; in [2], 0.6%; in the series with Calf thymus DNA [5], 2 nm; in series [6] it was 20.1%; in series [8] it was 36.2%; in series [10], 0.3%. Further, the Activity in [11] is on record as -8.4%. For the same molecule, the Kb in the series on Calf thymus DNA [3] amounted to 4.5 ×10⁵ /M; in the series with Calf thymus DNA [9], 6.9 ×10⁵ /M. Besides, in the series with Calf thymus DNA [4], the outcome was Active. The IC50 in the series with MCF7 came out at 8.57 µM; with K562, 0.98 µM; in the series on HeLa, 7.82 µM; in the series on A549, 8.44 µM. Besides, the ΔTm in the series on Calf thymus DNA [7] came out at 6 °C.

With `O=C(Nc1ccc(-c2c(-c3ccc(OCCN4CCCC4)cc3)c3ccccc3oc2=O)cc1)c1cccc(C(=O)Nc2ccc(-c3c(-c4ccc(OCCN5CCCC5)cc4)c4ccccc4oc3=O)cc2)c1`, the IC50 with MCF7 worked out at 29.5 µM; with K562, 15.2 µM; in the series on HeLa, 31 µM; in the series with A549, 15.2 µM.

Take `O=C(CC(=O)Nc1ccc(-c2c(-c3ccc(OCCN4CCCC4)cc3)c3ccccc3oc2=O)cc1)Nc1ccc(-c2c(-c3ccc(OCCN4CCCC4)cc3)c3ccccc3oc2=O)cc1`: the Activity in series [2] is 0.8%; in [6], 14.5%; in [8], 27.4%; in series [10], -1.3%; in series [11] it was -10.4%. In addition, the IC50 in the series on MCF7 came out at 3.52 µM; with K562, 3.23 µM; with HeLa, 6.49 µM; in the series on A549, 7.73 µM.

Consider `O=C(CCCCCCCCC(=O)Nc1ccc(-c2c(-c3ccc(OCCN4CCCC4)cc3)c3ccccc3oc2=O)cc1)Nc1ccc(-c2c(-c3ccc(OCCN4CCCC4)cc3)c3ccccc3oc2=O)cc1`, for which the IC50 in the series on MCF7 was found to be 35.9 µM; with K562, 18.9 µM; in the series with HeLa, 42.5 µM; in the series with A549, 16.9 µM.

Take `O=C(CCCCC(=O)Nc1ccc(-c2c(-c3ccc(OCCN4CCCC4)cc3)c3ccccc3oc2=O)cc1)Nc1ccc(-c2c(-c3ccc(OCCN4CCCC4)cc3)c3ccccc3oc2=O)cc1`: the IC50 in the series with MCF7 amounted to 37.6 µM; in the series with K562, 28 µM; with HeLa, 36.4 µM; in the series with A549, 22.3 µM.

In the case of `O=C(CCCCCCCCC(=O)Nc1ccc(-c2c(-c3ccc(OCCN4CCCCC4)cc3)c3ccccc3oc2=O)cc1)Nc1ccc(-c2c(-c3ccc(OCCN4CCCCC4)cc3)c3ccccc3oc2=O)cc1`, the Activity in the series with Calf thymus DNA [1] stood at 35%; with Calf thymus DNA [5], 1.5 nm. Besides, the Kb in the series on Calf thymus DNA [3] was found to be 5.3 ×10⁴ /M; in the series with Calf thymus DNA [9], 2.1 ×10⁴ /M. The result with Calf thymus DNA [4] was Active. Besides, the IC50 in the series with MCF7, in the series on K562, in the series with HeLa and in the series with A549 was above 50 µM each time. Moreover, the ΔTm with Calf thymus DNA [7] was determined as 2.5 °C.

As for `O=C(CCCCC(=O)Nc1ccc(-c2c(-c3ccc(OCCN4CCCCC4)cc3)c3ccccc3oc2=O)cc1)Nc1ccc(-c2c(-c3ccc(OCCN4CCCCC4)cc3)c3ccccc3oc2=O)cc1`, the Activity came out at 40% in the series on Calf thymus DNA [1] and 1.5 nm with Calf thymus DNA [5]. For the same molecule, the Kb amounted to 1.5 ×10⁵ /M in the series on Calf thymus DNA [3] and 3.8 ×10⁵ /M in the series with Calf thymus DNA [9]. Moreover, the result in the series with Calf thymus DNA [4] was Active. The IC50 with MCF7 is 35.4 µM; with K562, 23.8 µM; in the series on HeLa, 34.4 µM; in the series on A549, 27 µM. For the same molecule, the ΔTm in the series on Calf thymus DNA [7] was found to be 5.1 °C.

As to `Nc1ccc(-c2c(-c3ccc(OCCN4CCCC4)cc3)c3ccccc3oc2=O)cc1`, the IC50 was 45.7 µM with MCF7, above 50 µM in the series with K562, above 50 µM in the series on HeLa and above 50 µM with A549.

As to `O=C(Nc1ccc(-c2c(-c3ccc(OCCN4CCCCC4)cc3)c3ccccc3oc2=O)cc1)c1cccc(C(=O)Nc2ccc(-c3c(-c4ccc(OCCN5CCCCC5)cc4)c4ccccc4oc3=O)cc2)c1`, the Activity with Calf thymus DNA [1] turned out to be 32%; in the series with Calf thymus DNA [5], 0.5 nm. The Kb in the series with Calf thymus DNA [3] was found to be 4.8 ×10⁴ /M; in the series on Calf thymus DNA [9], 1.3 ×10⁴ /M. In addition, the outcome in the series with Calf thymus DNA [4] was Active. In addition, the IC50 with MCF7, with K562, in the series with HeLa and in the series on A549 was above 50 µM in each case. Also, the ΔTm in the series on Calf thymus DNA [7] is 2 °C.

With `Nc1ccc(-c2c(-c3ccc(OCCN4CCCCC4)cc3)c3ccccc3oc2=O)cc1`, the IC50 in the series with MCF7 is 43.8 µM; in the series on K562, above 50 µM; in the series with HeLa, above 50 µM; in the series on A549 it was above 50 µM.

A word on the IC50: it is the concentration needed to halve the response being measured. Low readings indicate greater potency in that assay, high ones weaker potency in that assay. The ΔTm is the change in melting temperature against a reference sample.
